Data on six compounds can be found in ChEMBL document CHEMBL1135697, “Formaldehyde-induced DNA cross-link of indolizino[1,2-b]quinolines derived from the A-D rings of camptothecin” (J Med Chem, 2002).

Format in all cases: functional
The species entered for test [1] is Bos taurus. The test can be described thus: Absorption spectral changes upon addition of 200 uM calf thymus DNA to drug solution at 20 uM in 1 mM Na cacodylate buffer at pH 7.0. In short, it runs like this: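 Read-out is UV-visible absorption of the drug before and after DNA addition. Hypochromism (H) and bathochromic shift (Δλ) are reported.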
Test [2] has as its system Calf thymus DNA. The test can be described thus: Binding constant to reduce by 50% the fluorescence of ethidium bromide bound to calf thymus DNA; No displacement of DNA-bound ethidium bromide at 50 uM. To be noted: Bos taurus. In short, it runs like this:
(§1)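 Competitive fluorometric displacement of ethidium bromide prebound to calf thymus DNA. The drug level that cuts ethidium fluorescence by 50% is found, and the binding constant is calculated from it.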

Test [3] is filed under the species Bos taurus. The test can be described thus: Variation in melting temperature performed in BPE buffer at pH 7.1,using 10 uM drug and 20 uM calf thymus DNA (CT). The procedure, abridged:
(§2)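 UV melting is monitored at 260 nm with a 1 °C/min heating ramp. BPE buffer is 6 mM Na2HPO4, 2 mM NaH2PO4 and 1 mM EDTA, pH 7.1. DNA is calf thymus or poly(dAdT)2 at 20 μM. ΔTm = Tm(complex) − Tm(DNA alone).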

The species named for test [4] is Bos taurus. The test can be described thus: Variation in melting temperature performed in BPE buffer at pH 7.1,using 10 uM drug and 20 uM calf thymus poly (dAT). The procedure, abridged:
as §2

Test [5] has as its system Calf thymus DNA. The test can be described thus: Binding constant to reduce by 50% the fluorescence of ethidium bromide bound to calf thymus DNA. The following applies: Bos taurus. The procedure, abridged:
as §1

Structures are written as SMILES.

For `Cc1cc2n(c(=O)c1C(N)=O)Cc1cc3ccccc3nc1-2`, in the test listed under Bos taurus [1], the Bathochromic shift stood at 0 nm and the Hypochromic shift amounted to 2.7%. Further, the “K app x10e6” value with Calf thymus DNA [2] is “No displacement of DNA-bound ethidium bromide at 50 uM”. Moreover, the shift in melting temperature (ΔTm) in the test filed under Bos taurus [3] stood at 0 °C. Besides, the ΔTm in the test listed under Bos taurus [4] was found to be 0 °C.
On to `Cc1cc2n(c(=O)c1CN)Cc1cc3ccc(OCCN4CCCCC4)cc3nc1-2`, for which the Bathochromic shift in the test filed under Bos taurus [1] stood at 11 nm. The Hypochromic shift in the test filed under Bos taurus [1] was determined as 38.6%. Also, the K app x10e6 in the test on Calf thymus DNA [5] amounted to 8.4 M⁻¹. Also, the ΔTm in the test filed under Bos taurus [3] amounted to 19.4 °C; in the test filed under Bos taurus [4], 28.6 °C.
With `Cc1cc2n(c(=O)c1CN)Cc1cc3ccccc3nc1-2`, in the test filed under Bos taurus [1], the Bathochromic shift was 8 nm and the Hypochromic shift turned out to be 33.1%. For the same compound, the “K app x10e6” value with Calf thymus DNA [2] is “No displacement of DNA-bound ethidium bromide at 50 uM”. Besides, the ΔTm in the test listed under Bos taurus [3] worked out at 1.9 °C. The thermal shift (ΔTm) in the test listed under Bos taurus [4] was determined as 3 °C.
As to `Cc1cc2n(c(=O)c1C(N)=O)Cc1cc3ccc(OCCN4CCCCC4)cc3nc1-2`, in the test listed under Bos taurus [1], the Bathochromic shift worked out at 8 nm and the Hypochromic shift stood at 35.8%. This compound also gave a K app x10e6 with Calf thymus DNA [5] of 0.2 M⁻¹. The ΔTm in the test listed under Bos taurus [3] turned out to be 4.6 °C. Also, the ΔTm in the test filed under Bos taurus [4] amounted to 12.8 °C.
The matching figures for `Cc1cc2n(c(=O)c1C(N)=O)Cc1cc3cc(OCCN4CCCCC4)ccc3nc1-2`: 9 nm, 33%, 0.29 M⁻¹, 1.2 °C and 5.8 °C.
For `Cc1cc2n(c(=O)c1CN)Cc1cc3cc(OCCN4CCCCC4)ccc3nc1-2`, the Bathochromic shift in the test filed under Bos taurus [1] came out at 9 nm. The Hypochromic shift in the test listed under Bos taurus [1] amounted to 35.3%. The K app x10e6 in the test on Calf thymus DNA [5] came out at 2.5 M⁻¹. For the same compound, the ΔTm in the test listed under Bos taurus [3] was 13.6 °C; in the test listed under Bos taurus [4] it was 19.8 °C.

Broadly, the ΔTm is the change in melting temperature against a reference sample.
